According to article PMC10558795 (Redox Biology, 2023):

Tests used:
NRF2 (NRF2^Mut-KYSE180) = NRF2 (NRF2^Mut-KYSE180) (Homo sapiens, UniProt Q16236, D77V); assay: CHX chase analysis of NRF2 half-life in KYSE180 cells; type: cell-based; conditions: PYR 10 μM, MIT 20 nM
In short: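 Cells were grown in RPMI1640 GlutaMAX with 10% FBS and 1% penicillin/streptomycin at 37 °C, 5% CO₂. They were pre-incubated 4 h with test compound, then given 200 μg/ml cycloheximide to block protein synthesis. Cells were harvested at set time points after cycloheximide. Total lysates were run on SDS-PAGE and blotted for NRF2 and GAPDH, and band densities were used to calculate NRF2 half-life.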

KYSE180 cells = assay: High-content cytotoxicity screen; type: cell-based, human; conditions: Homo sapiens, KYSE-180, 72 h, read-out: Cell proliferation (IC50, μM)
In short: (§1)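 Cells were seeded at 1200/well in 384-well plates and cultured overnight. Test compound was added at […] serial dilution from 10 µM, in triplicate, for 3 days. Controls were 0.1% DMSO (negative), 30 µM benzethonium chloride and 0.1% Triton X-100 added just before staining (positive). Cells were stained with 0.5 µg/ml Hoechst and 100 nM YOYO1, four 4× images per well. Normalized total-cell and dead-cell percentages were fitted for IC₅₀.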

STAT3 = assay: pSTAT3 and STAT3 expression in KYSE70 cells; type: cell-based, human; conditions: up to 10 μM
In short: (§2)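 Nuclear and cytosolic fractions prepared with an extraction kit, or whole-cell lysates in RIPA buffer. Proteins separated by SDS-PAGE, transferred to nitrocellulose, blocked and probed with primary antibody overnight at 4 °C. Chemiluminescence detected on film and quantified by densitometry; band data as mean ± SD, Student's t-test.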

[1] = system: NFE2L2 mRNA and NRF2 target genes; assay: qPCR of NFE2L2 mRNA and NRF2 target genes; type: cell-based, human
In short: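 Gene expression quantified by real-time PCR using gene-specific primers and TaqMan probes on a 96-well real-time PCR system.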

[2] = system: NRF2 and NQO1 expression in NRF2^Mut-KYSE70 cells; assay: Western blotting of NRF2 and NQO1 expression in KYSE70 cells; type: cell-based, human; conditions: KYSE70 cells
In short: as §2

[3] = system: NRF2 activity (NQO1-YFP signal, CDDO-activated); assay: High-throughput screen and dose response: NRF2 activity; type: cell-based, human; conditions: Homo sapiens, NCI-H1299, read-out: NRF2 inhibition (IC50, μM)
In short: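 NQO1-YFP H1299 reporter cells (YFP in NQO1 intron 1, constitutive mCherry) were seeded 1000/well in 384-well plates and cultured overnight. Primary screen: 1 μM compound in 0.1% DMSO, one well each, with CDDO 200 nM and 0.1% DMSO controls. Retests used 10-point serial dilutions from 10 µM in triplicate, with brusatol control. Imaged at 0, 24, 48, 64 h (YFP = NRF2 activity, mCherry = viability); IC₅₀ by curve fit.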

KYSE70 cells = assay: High-content cytotoxicity screen; type: cell-based, human; conditions: Homo sapiens, KYSE-70, 72 h, read-out: Cell proliferation (IC50, μM)
In short: as §1

NRF2-ARE binding = NRF2-ARE binding (Homo sapiens, UniProt Q16236, W24C); assay: ELISA-based TransAM NRF2-ARE binding assay with KYSE70 nuclear extracts
NRF2-ARE binding, sequence (Q16236 whole entry W24C): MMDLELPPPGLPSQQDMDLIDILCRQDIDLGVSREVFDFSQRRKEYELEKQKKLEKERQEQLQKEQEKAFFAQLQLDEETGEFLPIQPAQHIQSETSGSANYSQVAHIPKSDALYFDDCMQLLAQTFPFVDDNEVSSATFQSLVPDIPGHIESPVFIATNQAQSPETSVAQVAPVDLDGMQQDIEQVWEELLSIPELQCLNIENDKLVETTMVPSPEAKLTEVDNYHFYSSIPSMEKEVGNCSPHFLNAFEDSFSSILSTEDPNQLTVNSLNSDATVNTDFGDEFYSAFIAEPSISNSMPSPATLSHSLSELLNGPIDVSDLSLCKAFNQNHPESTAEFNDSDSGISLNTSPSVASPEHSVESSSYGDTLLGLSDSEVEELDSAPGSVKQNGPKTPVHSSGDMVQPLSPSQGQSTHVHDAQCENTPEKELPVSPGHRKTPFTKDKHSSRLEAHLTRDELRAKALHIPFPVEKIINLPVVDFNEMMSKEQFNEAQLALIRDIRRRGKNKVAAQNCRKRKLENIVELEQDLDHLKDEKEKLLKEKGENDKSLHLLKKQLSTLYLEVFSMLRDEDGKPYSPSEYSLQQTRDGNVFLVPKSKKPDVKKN
In short: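 TransAM ELISA: nuclear extract from untreated KYSE70 cells (20 μg/well) added to wells containing ARE oligonucleotide. Test compound, competitor or mutated competitor added, then 1 h incubation with mild agitation and washing. Anti-NRF2 antibody 1 h, then HRP-conjugated secondary antibody and substrate; A450nm read.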

DHFR = DHFR (Homo sapiens, UniProt P00374); assay: DHFR activity assay kit; type: biochemical; conditions: KYSE70 cells
DHFR, sequence (P00374 whole entry): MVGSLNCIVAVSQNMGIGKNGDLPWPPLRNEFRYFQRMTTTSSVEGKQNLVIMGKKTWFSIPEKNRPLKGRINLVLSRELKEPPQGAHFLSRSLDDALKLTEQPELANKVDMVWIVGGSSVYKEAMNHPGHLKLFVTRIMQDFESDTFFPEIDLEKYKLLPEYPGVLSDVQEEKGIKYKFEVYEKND
In short: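 Kit-based DHFR enzymatic assay followed by the decrease in A340nm over time; methotrexate 1 μM as reference DHFR inhibitor.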

NRF2 (NRF2^Mut-KYSE180), sequence (Q16236 whole entry D77V): as the sequence (Q16236 whole entry W24C) above, with C24W, D77V counted along it

For `CCc1nc(N)nc(N)c1-c1ccc(Cl)cc1` [PYR, Pyrimethamine], the “Effect on NRF2 half-life” value (NRF2 (NRF2^Mut-KYSE180)) was “shortened NRF2 half-life”, the IC50 (KYSE180 cells) was > 10 µM and the “pSTAT3 and STAT3 expression” value (STAT3) was “did not significantly inhibit”. For the same compound, the “NFE2L2 mRNA and NRF2 target genes (AKR1B10, AKR1C2, AKR1C3, PGD, SLC7A11, TKT) by qPCR” value [1] was “downregulation”, the “Expression of nuclear NRF2 and cytoplasmic NQO1” value [2] was “inhibited the expression of nuclear NRF2 and cytoplasmic NQO1 in a dose- and time-dependent manner” and the IC50 [3] was 0.23 µM. For the same compound, the IC50 (KYSE70 cells) was > 10 µM, the NRF2-ARE binding activity (NRF2-ARE binding) was “did not observe any changes” and the “Concentration from which DHFR activity is significantly inhibited” value (DHFR) was ≥ 5 µM.
